Measured values from ChEMBL document CHEMBL3856208, “Lupane and 18α-oleanane derivatives substituted in the position 2, their cytotoxicity and influence on cancer cells” (Eur J Med Chem, 2016).

How the values were obtained:
[1] = Cytotoxicity against human CCRF-CEM cells after 72 hrs by MTS assay; assay type: functional, cell-based
How it was run: (§1)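 Cells seeded at 25000–35000 cells/mL, compounds from DMSO dosed at time zero as four-fold dilutions. Exposure 72 h at 37 °C, 5% CO2, with MTS added for 1–4 h and OD read at 490 nm. Survival expressed as % of mean control OD, with IC50 from dose-response curves. Run as technical duplicates in at least three biological replicates.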

[2] = Cytotoxicity against human CEM/DNR cells after 72 hrs by MTS assay; assay type: functional, cell-based; how it was run: as §1
[3] = Cytotoxicity against human K562 cells after 72 hrs by MTS assay; assay type: functional, cell-based; conditions: K562, 72 h; how it was run: as §1
[4] = Cytotoxicity against human K562-TAX cells after 72 hrs by MTS assay; assay type: functional, cell-based; how it was run: as §1
[5] = Cytotoxicity against human A549 cells after 72 hrs by MTS assay; assay type: functional, cell-based; conditions: A549, 72 h; how it was run: as §1
[6] = Cytotoxicity against human HCT116 cells after 72 hrs by MTS assay; assay type: functional, cell-based; conditions: HCT-116, 72 h; how it was run: as §1
[7] = Cytotoxicity against p53 deficient human HCT116 cells after 72 hrs by MTS assay; assay type: functional, cell-based; conditions: HCT-116, 72 h; how it was run: as §1
[8] = Cytotoxicity against human U2OS cells after 72 hrs by MTS assay; assay type: functional, cell-based; how it was run: as §1
[9] = Cytotoxicity against human BJ cells after 72 hrs by MTS assay; assay type: toxicity, cell-based; how it was run: as §1
[10] = Cytotoxicity against human MRC5 cells after 72 hrs by MTS assay; assay type: toxicity, cell-based; how it was run: as §1
[11] = Therapeutic index, ratio of IC50 for human BJ cells to IC50 for human CCRF-CEM cells; assay type: cell-based; conditions: BJ cells versus CCRF-CEM cells, read-out: Ratio IC50
[12] = Therapeutic index, ratio of IC50 for human MRC5 cells to IC50 for human CCRF-CEM cells; assay type: cell-based; conditions: MRC5 cells versus CCRF-CEM cells, read-out: Ratio IC50

SMILES: CC1(C)CC[C@]23CC[C@]4(C)[C@H](CC[C@@H]5[C@@]6(C)C[C@@H](NC(=O)CCC(=O)O)[C@H](O)C(C)(C)[C@@H]6CC[C@]54C)[C@H]2[C@H]1OC3
- IC50 [1]: > 50 µM

SMILES: CC1(C)CC[C@]23CC[C@]4(C)[C@H](CC[C@@H]5[C@@]6(C)CC([N+](=O)[O-])=C(O)C(C)(C)[C@@H]6CC[C@]54C)[C@H]2[C@H]1OC3
- IC50 [1]: > 50 µM

SMILES: CC1(C)CC[C@]23CC[C@]4(C)[C@H](CC[C@@H]5[C@@]6(C)C[C@H](N=[N+]=[N-])[C@H](O)C(C)(C)[C@@H]6CC[C@]54C)[C@H]2[C@H]1OC3
- IC50 [1]: > 50 µM

SMILES: CC1(C)CC[C@]23CC[C@]4(C)[C@H](CC[C@@H]5[C@@]6(C)C=C(O)C(=O)C(C)(C)[C@@H]6CC[C@]54C)[C@H]2[C@H]1OC3
- IC50 [1]: 13 to 13.1 µM
- IC50 [2]: > 50 µM
- IC50 [3]: 16.9 µM
- IC50 [4]: 45.3 µM
- IC50 [5]: > 50 µM
- IC50 [6]: 41.6 µM
- IC50 [7]: 33.4 µM
- IC50 [8]: 45.8 µM
- IC50 at 72 h [9]: > 50 µM
- IC50 at 72 h [10]: 25.4 µM
- selectivity ratio [11]: > 2.9
- selectivity ratio [12]: > 2.9

SMILES: CC1(C)CC[C@]23CC[C@]4(C)[C@H](CC[C@@H]5[C@@]6(C)C=C(N)C(=O)C(C)(C)[C@@H]6CC[C@]54C)[C@H]2[C@H]1OC3
- IC50 [1]: > 50 µM

SMILES: CC1(C)CC[C@]23CC[C@]4(C)[C@H](CC[C@@H]5[C@@]6(C)CC([N+](=O)[O-])([N+](=O)[O-])C(=O)C(C)(C)[C@@H]6CC[C@]54C)[C@H]2[C@H]1OC3
- IC50 [1]: > 50 µM

SMILES: CC(=O)N[C@@H]1C[C@]2(C)[C@H]3CC[C@@H]4[C@H]5[C@H]6OC[C@@]5(CCC6(C)C)CC[C@@]4(C)[C@]3(C)CC[C@H]2C(C)(C)[C@H]1OC(C)=O
- IC50 [1]: > 50 µM

SMILES: CC(=O)N[C@H]1C[C@]2(C)[C@H]3CC[C@@H]4[C@H]5[C@H]6OC[C@@]5(CCC6(C)C)CC[C@@]4(C)[C@]3(C)CC[C@H]2C(C)(C)[C@H]1OC(C)=O
- IC50 [1]: > 50 µM

SMILES: COC(=O)CCC(=O)N[C@@H]1C[C@]2(C)[C@H]3CC[C@@H]4[C@H]5[C@H]6OC[C@@]5(CCC6(C)C)CC[C@@]4(C)[C@]3(C)CC[C@H]2C(C)(C)[C@H]1O
- IC50 [1]: > 50 µM

SMILES: CC1(C)CC[C@]23CC[C@]4(C)[C@H](CC[C@@H]5[C@@]6(C)CC(N=[N+]=[N-])C(=O)C(C)(C)[C@@H]6CC[C@]54C)[C@H]2[C@H]1OC3 (stereo partly drawn)
- IC50 [1]: > 50 µM

SMILES: CC(C)[C@@H]1CC[C@]2(C(=O)O)CC[C@]3(C)[C@H](CC[C@@H]4[C@@]5(C)C=C(O)C(=O)C(C)(C)[C@@H]5CC[C@]43C)[C@@H]12
- IC50 [1]: 6 µM

SMILES: C=C(C)[C@@H]1CC[C@]2(CO)CC[C@]3(C)[C@H](CC[C@@H]4[C@@]5(C)CC[C@H](O)C(C)(C)[C@@H]5CC[C@]43C)[C@@H]12 [BETULIN]
- IC50 [1]: > 50 µM

SMILES: CC(=O)NC1=C[C@]2(C)[C@H]3CC[C@@H]4[C@H]5[C@H]6OC[C@@]5(CCC6(C)C)CC[C@@]4(C)[C@]3(C)CC[C@H]2C(C)(C)C1=O
- IC50 [1]: 29.9 to 30 µM
- IC50 [2]: 35.3 µM
- IC50 [3]: 37.9 µM
- IC50 [4]: 30.5 µM
- IC50 [5]: > 50 µM
- IC50 [6]: > 50 µM
- IC50 [7]: > 50 µM
- IC50 [8]: > 50 µM
- IC50 at 72 h [9]: > 50 µM
- IC50 at 72 h [10]: > 50 µM
- selectivity ratio [11]: > 1.7
- selectivity ratio [12]: > 1.7

SMILES: COC(=O)CCC(=O)N[C@H]1C[C@]2(C)[C@H]3CC[C@@H]4[C@H]5[C@H]6OC[C@@]5(CCC6(C)C)CC[C@@]4(C)[C@]3(C)CC[C@H]2C(C)(C)[C@H]1O
- IC50 [1]: > 50 µM

SMILES: CC(C)[C@@H]1CC[C@]2(C(=O)O)CC[C@]3(C)[C@H](CC[C@@H]4[C@@]5(C)CC([N+](=O)[O-])([N+](=O)[O-])C(=O)C(C)(C)[C@@H]5CC[C@]43C)[C@@H]12
- IC50 [1]: 28.6 to 29 µM
- IC50 [2]: 46.6 µM
- IC50 [3]: > 50 µM
- IC50 [4]: 29.9 µM
- IC50 [5]: > 50 µM
- IC50 [6]: > 50 µM
- IC50 [7]: > 50 µM
- IC50 [8]: > 50 µM
- IC50 at 72 h [9]: > 50 µM
- IC50 at 72 h [10]: > 50 µM
- selectivity ratio [11]: > 1.7
- selectivity ratio [12]: > 1.7
